Test results reported in ChEMBL document CHEMBL3856250, “Discovery of 6-Fluoro-5-(R)-(3-(S)-(8-fluoro-1-methyl-2,4-dioxo-1,2-dihydroquinazolin-3(4H)-yl)-2-methylphenyl)-2-(S)-(2-hydroxypropan-2-yl)-2,3,4,9-tetrahydro-1H-carbazole-8-carboxamide (BMS-986142): A Reversible Inhibitor of Bruton's Tyrosine Kinase (BTK) Conformationally Constrained by Two …” (J Med Chem, 2016).
The source made the active and inactive calls. The calls are words filed in the database; no cut-off is given here.

Tests used:
[1] = Cmax in mouse at 10 mg/kg, iv or po; format: ADME, organism-based; details: in vivo
[2] = AUC in mouse at 10 mg/kg; format: ADME, organism-based; details: in vivo
[3] = Clearance in mouse at 10 mg/kg, iv or po; format: ADME, organism-based; details: in vivo
Mus musculus [4] = assay: Anti-autoimmune activity in lupus prone NZB/WF1 mouse model assessed as protection against tubulo-interstitial nephritis at 10 mg/kg, po administered qd for 16 weeks; format: functional, organism-based
Mus musculus [5] = assay: Anti-autoimmune activity in lupus prone NZB/WF1 mouse model assessed as protection against glomerular nephritis at 10 mg/kg, po administered qd for 16 weeks; format: functional, organism-based
Mus musculus [6] = assay: Anti-autoimmune activity in lupus prone NZB/WF1 mouse model assessed as protection against inflammatory infiltration at 10 mg/kg, po administered qd for 16 weeks; format: functional, organism-based
Mus musculus [7] = assay: Anti-autoimmune activity in lupus prone NZB/WF1 mouse model assessed as reduction in immune complex deposits at 10 mg/kg, po administered qd for 16 weeks; format: functional, organism-based
[8] = biological target: T1, Tyrosine-protein kinase BTK (Homo sapiens, UniProt Q06187); assay: Inhibition of BTK in human whole blood assessed as suppression of BCR/anti-IgM/IgG-stimulated CD69 surface expression after 18 hrs with agitation by FITC-staining based FACS analysis; format: tissue-based
Homo sapiens [9] = species on record: Homo sapiens; assay: Selectivity ratio of IC50 for JAK2 (unknown origin) to IC50 for full length recombinant human His-tagged BTK expressed in baculovirus
[10] = biological target: T1, Tyrosine-protein kinase BTK; assay: Inhibition of BTK in human Ramos-B cells assessed as suppression of BCR/anti-IgM-stimulated Ca2+ flux after 1 hr incubation in dark by FLIPR1 assay
Homo sapiens [11] = species on record: Homo sapiens; assay: Inhibition of Na+ channel (unknown origin) at 10 uM at 1 Hz by patch clamp assay
Homo sapiens [12] = species on record: Homo sapiens; assay: Inhibition of Na+ channel (unknown origin) at 10 uM at 4 Hz by patch clamp assay
Mus musculus [13] = assay: Anti-autoimmune activity in lupus prone NZB/WF1 mouse model assessed as inhibition of increase in severe proteinuria at 30 mg/kg, po administered qd for 16 weeks; format: functional, organism-based
In short: (§1)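 Female NZB/WF1 mice, 24 weeks old, were randomized (n = 12 per group) after baseline body weight, proteinuria and serum dsDNA titers were measured. They were dosed by oral gavage once daily for 16 weeks in 80:20 PEG400/water vehicle, with prednisolone 10 mg/kg as the comparator arm. Health was monitored routinely, and weight, proteinuria and anti-dsDNA titers were measured every 3 weeks.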

Mus musculus [14] = assay: Anti-autoimmune activity in lupus prone NZB/WF1 mouse model assessed as protection from disease-related death at 30 mg/kg, po administered qd for 16 weeks; format: functional, organism-based; in short: as §1
Mus musculus [15] = assay: Anti-autoimmune activity in lupus prone NZB/WF1 mouse model assessed as protection against tubulo-interstitial nephritis at 30 mg/kg, po administered qd for 16 weeks; format: functional, organism-based; in short: as §1
Mus musculus [16] = assay: Anti-autoimmune activity in lupus prone NZB/WF1 mouse model assessed as protection against glomerular nephritis at 30 mg/kg, po administered qd for 16 weeks; format: functional, organism-based; in short: as §1
Mus musculus [17] = assay: Anti-autoimmune activity in lupus prone NZB/WF1 mouse model assessed as protection against inflammatory infiltration at 30 mg/kg, po administered qd for 16 weeks; format: functional, organism-based; in short: as §1
Mus musculus [18] = assay: Anti-autoimmune activity in lupus prone NZB/WF1 mouse model assessed as reduction in immune complex deposits at 30 mg/kg, po administered qd for 16 weeks; format: functional, organism-based; in short: as §1
Mus musculus [19] = assay: Antiathritis activity in anticollagen antibody-induced arthritis BALB/c mouse model assessed as reduction in LPS-induced bone resorption in right hind paws at 5 and 20 mg/kg, po qd followed by LPS addition on day 3 measured after 11 days relative to control; format: functional, organism-based
Mus musculus [20] = assay: Antiathritis activity in anticollagen antibody-induced arthritis BALB/c mouse model assessed as reduction in LPS-induced inflammation in right hind paws at 5 and 20 mg/kg, po qd followed by LPS addition on day 3 measured after 11 days relative to control; format: functional, organism-based
Homo sapiens [21] = species on record: Homo sapiens; assay: Inhibition of Ca2+ channel (unknown origin) at 10 uM by patch clamp assay
[22] = biological target: T1, Tyrosine-protein kinase BTK
[23] = Stability of the compound in methanol at 37 degC after 3 days; format: physicochemical; details: 72 h
[24] = Drug level in mouse treated with 3-Chloro-4-(R)-(3-(S)-(8-fluoro-1-methyl-2,4-dioxo-1,2-dihydroquinazolin-3(4H)-yl)-2-methylphenyl)-7-(2-hydroxypropan-2-yl)-9H-carbazole-1-carboxamide assessed as compound formation; format: ADME; details: in vivo
[25] = Drug level in rat treated with 3-Chloro-4-(R)-(3-(S)-(8-fluoro-1-methyl-2,4-dioxo-1,2-dihydroquinazolin-3(4H)-yl)-2-methylphenyl)-7-(2-hydroxypropan-2-yl)-9H-carbazole-1-carboxamide assessed as compound formation; format: ADME; details: in vivo
[26] = Drug level in dog treated with 3-Chloro-4-(R)-(3-(S)-(8-fluoro-1-methyl-2,4-dioxo-1,2-dihydroquinazolin-3(4H)-yl)-2-methylphenyl)-7-(2-hydroxypropan-2-yl)-9H-carbazole-1-carboxamide assessed as compound formation; format: ADME, Canis lupus familiaris; details: in vivo
[27] = Stability of the compound in methanol at 37 degC after 5 days; format: physicochemical; details: 120 h
[28] = Stability in plasma (unknown origin) at 37 degC after 5 days; format: ADME, cell-free; details: 120 h
[29] = Drug metabolism in mouse assessed as metabolite 13c formation at 10 mg/kg, iv or po; format: ADME, organism-based; details: in vivo
[30] = Protein binding in human serum; format: ADME; details: read-out: PPB (converted)
[31] = Drug level in rat plasma treated with 4-(3-(S)-(8-Fluoro-1-methyl-2,4-dioxo-1,2-dihydroquinazolin-3(4H)-yl)-2-methylphenyl)7-(2-hydroxypropan-2-yl)-9H-carbazole-1-carboxamide after 1 hr by HPLC analysis; format: ADME
In short: (§2)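 Atropisomer distribution was followed in plasma from multiple species incubated at 37 °C over 4 h.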

[32] = Drug level in human plasma treated with 4-(3-(S)-(8-Fluoro-1-methyl-2,4-dioxo-1,2-dihydroquinazolin-3(4H)-yl)-2-methylphenyl)7-(2-hydroxypropan-2-yl)-9H-carbazole-1-carboxamide after 4 hrs by HPLC analysis; format: ADME; in short: as §2
[33] = Drug level in cynomolgus monkey plasma treated with 4-(3-(S)-(8-Fluoro-1-methyl-2,4-dioxo-1,2-dihydroquinazolin-3(4H)-yl)-2-methylphenyl)7-(2-hydroxypropan-2-yl)-9H-carbazole-1-carboxamide after 4 hrs by HPLC analysis; format: ADME, Macaca fascicularis; in short: as §2
[34] = Stability of the compound in methanol at 37 degC assessed as kinetic half life; format: physicochemical
[35] = Cmax in mouse at 5 mg/kg; format: ADME, organism-based; design: dose 5 mg/kg; details: in vivo
[36] = AUC in mouse at 5 mg/kg; format: ADME, organism-based; details: in vivo
[37] = Drug metabolism in dog plasma assessed as compound-6 formation after 4 hrs by HPLC analysis; format: ADME, cell-free, Canis lupus familiaris; in short: as §2
[38] = Drug metabolism in mouse plasma assessed as compound-6 formation after 4 hrs by HPLC analysis; format: ADME, cell-free; in short: as §2
[39] = Drug metabolism in rat plasma assessed as compound-6 formation after 4 hrs by HPLC analysis; format: ADME, cell-free; in short: as §2

T1 sequence (Q06187 whole entry): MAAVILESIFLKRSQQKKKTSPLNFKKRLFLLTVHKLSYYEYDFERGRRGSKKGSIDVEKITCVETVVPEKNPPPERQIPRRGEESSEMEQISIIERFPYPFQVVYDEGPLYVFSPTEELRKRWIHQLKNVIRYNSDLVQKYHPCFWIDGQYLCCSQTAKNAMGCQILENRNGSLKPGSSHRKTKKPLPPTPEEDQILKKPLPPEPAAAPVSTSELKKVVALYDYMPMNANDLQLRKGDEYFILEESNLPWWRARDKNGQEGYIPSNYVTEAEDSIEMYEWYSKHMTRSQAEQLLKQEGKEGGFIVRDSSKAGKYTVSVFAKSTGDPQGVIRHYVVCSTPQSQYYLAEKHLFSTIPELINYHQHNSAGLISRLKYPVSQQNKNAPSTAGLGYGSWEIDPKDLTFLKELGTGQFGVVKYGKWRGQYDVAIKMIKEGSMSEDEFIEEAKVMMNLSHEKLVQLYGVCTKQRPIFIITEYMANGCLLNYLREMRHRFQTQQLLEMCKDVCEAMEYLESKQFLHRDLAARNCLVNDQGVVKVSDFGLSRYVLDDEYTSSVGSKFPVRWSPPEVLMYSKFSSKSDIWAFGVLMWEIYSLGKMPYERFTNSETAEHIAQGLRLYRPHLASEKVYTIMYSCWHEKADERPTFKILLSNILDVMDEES

SMILES | Cmax [1] | AUC [2] | IC50 [8] | Ratio IC50 (Homo sapiens [9]) | IC50 [10] | IC50 [22] | further results
Cc1c(-c2c(Cl)cc(C(N)=O)c3[nH]c4c(c23)CC[C@H](C(C)(C)O)C4)cccc1-n1c(=O)c2cccc(F)c2n(C)c1=O | 4.5 µM | 25 µM·h |  |  |  |  | CL [3]: 15%
C[C@]12C=CC(=O)C=C1CC[C@@H]1[C@@H]2[C@@H](O)C[C@@]2(C)[C@H]1CC[C@]2(O)C(=O)CO |  |  |  |  |  |  | Activity (Mus musculus [4]): Active; Activity (Mus musculus [5]): Active; Activity (Mus musculus [6]): Active; Activity (Mus musculus [7]): Active
Cc1c(-c2c(F)cc(C(N)=O)c3[nH]c4c(c23)CC[C@@H](C(C)(C)O)C4)cccc1-n1c(=O)c2cccc(F)c2n(C)c1=O |  |  | 150 nM | 910 | 36 nM |  | 
Cc1c(-c2c(Cl)cc(C(N)=O)c3[nH]c4cc(C(C)(C)O)ccc4c23)cccc1-n1c(=O)[nH]c2c(F)cccc2c1=O |  |  |  |  |  | 1.6 nM | Drug metabolism [24]: Metabolite_Detected; Drug metabolism [25]: Metabolite_Detected; Drug metabolism [26]: Metabolite_Detected
Cc1cc(C(N)=O)c2[nH]c3cc(C(C)(C)O)ccc3c2c1-c1cccc(-n2c(=O)c3cccc(F)c3n(C)c2=O)c1C | 6.3 µM | 48 µM·h | 240 nM |  | 17 nM | 0.65 nM | 
Cc1c(-c2ccc(C(N)=O)c3[nH]c4cc(C(C)(C)O)ccc4c23)cccc1-n1cnc2ccccc2c1=O |  | 80 µM·h |  |  |  |  | 
Cc1c(-c2ccc(C(N)=O)c3[nH]c4cc(C(C)(C)O)ccc4c23)cccc1-n1c(=O)c2cccc(F)c2n(C)c1=O |  |  |  |  |  |  | fraction unbound [30]: < 0.01; Drug uptake [31]: Active; Drug uptake [32]: Active; Drug uptake [33]: Active; half-life [34]: 69 min; Cmax [35]: 2200 nM; AUC [36]: 25 µM·h; Stability [23]: Stable; Drug metabolism [37]: Metabolite_Notdetected; Drug metabolism [38]: Metabolite_Notdetected; Drug metabolism [39]: Metabolite_Notdetected
Cc1c(-c2ccc(C(N)=O)c3[nH]c4c(c23)CC[C@@H](C(C)(C)O)C4)cccc1-n1c(=O)c2cccc(F)c2n(C)c1=O |  |  |  | 180 | 190 nM | 11 nM | 
Cc1c(-c2c(F)cc(C(N)=O)c3[nH]c4c(c23)CC[C@H](C(C)(C)O)C4)cccc1-n1c(=O)c2cccc(F)c2n(C)c1=O [BMS-986142] |  |  |  |  | 750 nM | 25 nM | 
Cc1c(-c2c(C#N)cc(C(N)=O)c3[nH]c4cc(C(C)(C)O)ccc4c23)cccc1-n1c(=O)c2cccc(F)c2n(C)c1=O | 0.12 µM | 0.31 µM·h | 120 nM | 7100 | 6 nM |  | 

Continued, in another order:

Cmax [1] | AUC [2] | IC50 [8] | Ratio IC50 (Homo sapiens [9]) | IC50 [10] | IC50 [22] | SMILES | further results
 |  |  | > 10000 |  |  | Cc1c(-c2c(F)cc(C(N)=O)c3[nH]c4c(c23)CC[C@H](C(C)(C)O)C4)cccc1-n1c(=O)c2cccc(F)c2n(C)c1=O (atropisomer R) | inhibition (Homo sapiens [11]): 10%; inhibition (Homo sapiens [12]): 13%; inhibition (Mus musculus [13]): Active; Activity (Mus musculus [14]): Active; Activity (Mus musculus [15]): Active; Activity (Mus musculus [16]): Active; Activity (Mus musculus [17]): Active; Activity (Mus musculus [18]): Active; Activity (Mus musculus [19]): Active; Activity (Mus musculus [20]): Active; inhibition (Homo sapiens [21]): 40%
3.6 µM | 16 µM·h | 380 nM | 740 | 63 nM | 2.7 nM | Cc1c(-c2ccc(C(N)=O)c3[nH]c4c(c23)CC[C@H](C(C)(C)O)C4)cccc1-n1c(=O)c2cccc(F)c2n(C)c1=O | 
 |  | 460 nM |  |  | 2.6 nM | Cc1c(-c2ccc(C(N)=O)c3[nH]c4cc(C(C)(C)O)ccc4c23)cccc1-n1c(=O)c2ccccc2n(C)c1=O | Stability [23]: Stable
4.7 µM | 41 µM·h |  |  |  |  | Cc1c(-c2c(Cl)cc(C(N)=O)c3[nH]c4cc(C(C)(C)O)ccc4c23)cccc1-n1c(=O)c2cccc(F)c2n(C)c1=O | Stability [27]: Stable; Stability [28]: Stable
5.5 µM | 28 µM·h |  |  |  |  | Cc1c(-c2c(F)cc(C(N)=O)c3[nH]c4cc(C(C)(C)O)ccc4c23)cccc1-n1c(=O)c2cccc(F)c2n(C)c1=O | Drug metabolism [29]: Metabolite_Detected
